One block for each molecule: values may come before it.
Tests used:
[1] = target: T1, Mitogen-activated protein kinase 14 (Homo sapiens, UniProt Q16539); test: Inhibition of human recombinant GST-tagged p38alphaMAPK-induced ATF2 phosphorylation
THP-1 = test: Inhibition of LPS-induced TNFalpha production in human THP1 cells after 3 hrs; type: functional, cell-based; conditions: THP-1, 3 h
Blood = test: Inhibition of TNF-induced IL8 production in human whole blood; type: functional, tissue-based
Cytochrome P450 3A4 = Cytochrome P450 3A4 (Homo sapiens, UniProt P08684); test: Inhibition of CYP3A4 in human liver microsomes; type: ADME, Microsome
Cytochrome P450 3A4, sequence (P08684 whole entry): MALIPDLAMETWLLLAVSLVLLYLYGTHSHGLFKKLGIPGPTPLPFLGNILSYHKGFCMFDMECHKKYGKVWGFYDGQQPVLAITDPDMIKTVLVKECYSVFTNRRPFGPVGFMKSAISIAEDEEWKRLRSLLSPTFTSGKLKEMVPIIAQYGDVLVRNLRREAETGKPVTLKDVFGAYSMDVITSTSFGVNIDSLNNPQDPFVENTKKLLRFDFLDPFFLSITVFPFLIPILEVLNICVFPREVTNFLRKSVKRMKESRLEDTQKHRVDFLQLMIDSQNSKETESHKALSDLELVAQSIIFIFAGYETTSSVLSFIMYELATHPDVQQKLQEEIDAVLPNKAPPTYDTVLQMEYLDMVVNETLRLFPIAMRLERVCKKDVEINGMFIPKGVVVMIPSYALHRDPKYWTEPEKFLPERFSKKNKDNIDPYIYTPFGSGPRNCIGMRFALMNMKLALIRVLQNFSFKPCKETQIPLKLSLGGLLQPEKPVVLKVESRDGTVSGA

Cytochrome P450 2D6 = Cytochrome P450 2D6 (Homo sapiens, UniProt P10635); test: Inhibition of CYP2D6; type: ADME
Cytochrome P450 2D6, sequence (P10635 whole entry): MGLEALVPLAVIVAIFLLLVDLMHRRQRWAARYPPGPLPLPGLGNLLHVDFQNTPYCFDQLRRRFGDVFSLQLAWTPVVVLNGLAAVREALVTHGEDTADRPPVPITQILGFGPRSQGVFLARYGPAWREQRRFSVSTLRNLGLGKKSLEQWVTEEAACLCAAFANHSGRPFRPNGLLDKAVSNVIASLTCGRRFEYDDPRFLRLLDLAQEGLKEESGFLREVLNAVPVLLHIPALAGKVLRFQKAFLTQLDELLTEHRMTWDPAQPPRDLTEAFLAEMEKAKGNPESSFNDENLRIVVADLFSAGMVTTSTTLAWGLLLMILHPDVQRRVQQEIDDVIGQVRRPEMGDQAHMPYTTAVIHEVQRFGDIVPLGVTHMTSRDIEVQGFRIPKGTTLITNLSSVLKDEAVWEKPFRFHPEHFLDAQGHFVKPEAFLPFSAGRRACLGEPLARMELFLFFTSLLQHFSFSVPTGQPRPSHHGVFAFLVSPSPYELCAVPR

[2] = target: T2, Mast/stem cell growth factor receptor Kit (Homo sapiens, UniProt P10721); test: Inhibition of c-KIT
T2 sequence (P10721 whole entry): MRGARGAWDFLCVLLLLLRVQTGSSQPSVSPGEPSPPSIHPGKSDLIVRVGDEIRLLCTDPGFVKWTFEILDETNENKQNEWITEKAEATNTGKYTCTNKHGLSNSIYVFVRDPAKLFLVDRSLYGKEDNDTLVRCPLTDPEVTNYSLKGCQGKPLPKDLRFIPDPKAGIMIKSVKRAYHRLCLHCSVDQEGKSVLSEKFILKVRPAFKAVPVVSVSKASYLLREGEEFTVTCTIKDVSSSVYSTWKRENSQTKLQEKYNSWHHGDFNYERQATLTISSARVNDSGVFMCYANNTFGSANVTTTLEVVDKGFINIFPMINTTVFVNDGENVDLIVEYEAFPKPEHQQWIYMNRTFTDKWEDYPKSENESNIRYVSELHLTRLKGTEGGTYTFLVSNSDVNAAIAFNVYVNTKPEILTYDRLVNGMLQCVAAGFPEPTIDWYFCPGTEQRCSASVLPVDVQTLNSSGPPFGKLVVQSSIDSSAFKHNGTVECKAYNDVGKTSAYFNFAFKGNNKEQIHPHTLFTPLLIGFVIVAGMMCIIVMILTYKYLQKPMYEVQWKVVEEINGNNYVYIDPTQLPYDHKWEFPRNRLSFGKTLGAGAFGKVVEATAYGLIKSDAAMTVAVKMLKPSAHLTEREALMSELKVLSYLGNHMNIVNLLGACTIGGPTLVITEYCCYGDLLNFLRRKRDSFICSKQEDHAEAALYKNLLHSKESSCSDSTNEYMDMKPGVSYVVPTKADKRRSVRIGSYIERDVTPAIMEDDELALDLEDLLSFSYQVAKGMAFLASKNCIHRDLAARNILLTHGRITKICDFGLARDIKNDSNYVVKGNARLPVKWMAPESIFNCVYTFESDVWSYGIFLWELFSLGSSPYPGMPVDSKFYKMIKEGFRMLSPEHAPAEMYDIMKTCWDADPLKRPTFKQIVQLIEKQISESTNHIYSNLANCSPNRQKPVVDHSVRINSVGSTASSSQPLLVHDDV

[3] = target: T3, Nuclear receptor subfamily 1 group I member 2 (Homo sapiens, UniProt O75469); test: Activation of human PXR
T3 sequence (O75469 whole entry): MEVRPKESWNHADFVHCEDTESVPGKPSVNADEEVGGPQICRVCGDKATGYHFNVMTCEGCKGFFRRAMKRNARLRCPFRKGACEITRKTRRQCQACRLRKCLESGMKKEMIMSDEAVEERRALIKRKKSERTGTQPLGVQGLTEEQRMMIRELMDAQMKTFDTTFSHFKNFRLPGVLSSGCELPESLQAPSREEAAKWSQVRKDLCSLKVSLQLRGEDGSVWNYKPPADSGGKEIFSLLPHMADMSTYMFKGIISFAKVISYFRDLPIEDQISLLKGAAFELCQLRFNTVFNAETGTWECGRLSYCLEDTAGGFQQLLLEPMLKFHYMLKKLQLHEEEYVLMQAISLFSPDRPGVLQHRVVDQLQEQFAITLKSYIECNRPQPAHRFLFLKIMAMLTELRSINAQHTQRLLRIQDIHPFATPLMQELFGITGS

[4] = target: Voltage-gated inwardly rectifying potassium channel KCNH2 (Homo sapiens, UniProt Q12809); test: Inhibition of human ERG by manual electrophysiology
Voltage-gated inwardly rectifying potassium channel KCNH2, sequence (Q12809 whole entry): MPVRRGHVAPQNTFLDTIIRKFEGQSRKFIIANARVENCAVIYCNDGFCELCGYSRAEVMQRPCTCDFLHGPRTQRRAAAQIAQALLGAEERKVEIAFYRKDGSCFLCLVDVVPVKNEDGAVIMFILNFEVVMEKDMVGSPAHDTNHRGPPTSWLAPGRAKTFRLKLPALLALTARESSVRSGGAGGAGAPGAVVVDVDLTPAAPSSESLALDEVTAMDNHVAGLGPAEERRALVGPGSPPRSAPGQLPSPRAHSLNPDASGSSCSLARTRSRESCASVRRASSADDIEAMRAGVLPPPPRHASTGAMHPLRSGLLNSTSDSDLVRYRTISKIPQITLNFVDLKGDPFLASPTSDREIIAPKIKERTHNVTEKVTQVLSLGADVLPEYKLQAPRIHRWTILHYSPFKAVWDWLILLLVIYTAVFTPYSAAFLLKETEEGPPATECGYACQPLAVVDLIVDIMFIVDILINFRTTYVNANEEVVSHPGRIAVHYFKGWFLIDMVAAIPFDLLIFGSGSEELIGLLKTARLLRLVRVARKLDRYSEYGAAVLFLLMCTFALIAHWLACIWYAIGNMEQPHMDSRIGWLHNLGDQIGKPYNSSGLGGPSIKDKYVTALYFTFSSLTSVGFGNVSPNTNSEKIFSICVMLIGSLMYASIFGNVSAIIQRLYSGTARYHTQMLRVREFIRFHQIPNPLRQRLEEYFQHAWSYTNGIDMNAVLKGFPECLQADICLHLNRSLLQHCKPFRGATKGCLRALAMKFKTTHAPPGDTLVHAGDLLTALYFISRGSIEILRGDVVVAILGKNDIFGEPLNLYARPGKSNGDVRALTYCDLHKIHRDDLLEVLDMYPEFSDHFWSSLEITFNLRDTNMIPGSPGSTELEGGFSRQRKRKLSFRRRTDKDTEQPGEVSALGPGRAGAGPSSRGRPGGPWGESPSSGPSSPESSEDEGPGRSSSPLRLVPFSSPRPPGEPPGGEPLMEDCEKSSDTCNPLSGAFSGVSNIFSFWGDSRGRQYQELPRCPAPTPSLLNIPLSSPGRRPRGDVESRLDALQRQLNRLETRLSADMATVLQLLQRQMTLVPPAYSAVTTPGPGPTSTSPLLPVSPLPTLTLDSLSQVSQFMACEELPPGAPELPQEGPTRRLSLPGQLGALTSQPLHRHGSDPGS

Rattus norvegicus [5] = test: Antiinflammatory effect in po dosed collagen-induced arthritis Lewis rat model assessed as inhibition of paw swelling administered once a day for 7 days; type: functional
Summary of the method: (§1)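 Lewis rats immunized intradermally with porcine type II collagen in incomplete Freund's adjuvant; dosing oral, once daily for 7 days from disease onset (days 10-12), vehicle 1% Tween-80 in Oraplus pH 2.2, doses 0.03-3.0 mg/kg. Paw diameter measured daily days 0-7; area under swelling curve used for percent inhibition versus vehicle; n = 8 rats/group. Exposure values interpolated.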

Rattus norvegicus [6] = test: AUC (0 to 24 hrs) in po dosed collagen-induced arthritis Lewis rat model; type: ADME, organism-based; set-up: time < 24 hr, route oral; conditions: in vivo; summary of the method: as §1
Rattus norvegicus [7] = test: Cmax in po dosed collagen-induced arthritis Lewis rat model; type: ADME, organism-based; set-up: route oral; conditions: in vivo; summary of the method: as §1
[8] = Concentration of drug level in po dosed collagen-induced arthritis Lewis rat model after 24hrs; type: ADME, organism-based; conditions: in vivo, read-out: Drug uptake; summary of the method: as §1
[9] = Volume of distribution in Sprague-Dawley rat at 2 mg/kg, iv; type: ADME, organism-based; set-up: dose 2 mg/kg, route intravenous; conditions: in vivo
Summary of the method: (§2)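 Sprague-Dawley rats given 2 mg/kg intravenously; clearance, volume of distribution and elimination half-life derived from plasma profile.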

[10] = Elimination half life in Sprague-Dawley rat at 2 mg/kg, iv; type: ADME, organism-based; set-up: dose 2 mg/kg, route intravenous; conditions: in vivo; summary of the method: as §2
[11] = Tmax in Sprague-Dawley rat at 10 mg/kg, po; type: ADME, organism-based; set-up: dose 10 mg/kg, route oral; conditions: in vivo
Summary of the method: (§3)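 Sprague-Dawley rats dosed orally at 10 mg/kg as a solution in 1% Tween-80 in OralPlus (pH 2.2); bioavailability derived against 2 mg/kg iv dosing.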

Rattus norvegicus [12] = test: Cmax in Sprague-Dawley rat at 10 mg/kg, po; type: ADME, organism-based; set-up: dose 10 mg/kg, route oral; conditions: in vivo; summary of the method: as §3
Rattus norvegicus [13] = test: Oral bioavailability in Sprague-Dawley rat at 10 mg/kg; type: ADME, organism-based; conditions: in vivo; summary of the method: as §3
[14] = Protein binding in Sprague-Dawley rat plasma; type: ADME, cell-free; conditions: read-out: PPB (converted)
Summary of the method: (§4)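 Plasma protein binding in rat or human plasma measured by ultrafiltration.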

[15] = Protein binding in human plasma; type: ADME, cell-free; conditions: read-out: PPB (converted); summary of the method: as §4
Liver microsomes [16] = test: Metabolic stability in Sprague-Dawley rat liver microsomes assessed per mg of protein by LCMS in presence of NADPH; type: ADME, Microsome
Summary of the method: (§5)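 Test article 1 µM incubated with rat or human liver microsomes (0.1 mg/mL) in 66.67 mM potassium phosphate pH 7.4; NADPH 1 mM started reaction, blank without NADPH; stopped at 10 min with acetonitrile/0.05% formic acid; remaining parent quantified by LCMS; triplicates.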

Liver microsomes [17] = test: Metabolic stability in human liver microsomes assessed per mg of protein by LCMS in presence of NADPH; type: ADME, Microsome; summary of the method: as §5
[18] = target: T4, Mitogen-activated protein kinase 11 (Homo sapiens, UniProt Q15759); test: Inhibition of human recombinant GST-tagged p38beta-induced ATF2 phosphorylation
T4 sequence (Q15759 whole entry): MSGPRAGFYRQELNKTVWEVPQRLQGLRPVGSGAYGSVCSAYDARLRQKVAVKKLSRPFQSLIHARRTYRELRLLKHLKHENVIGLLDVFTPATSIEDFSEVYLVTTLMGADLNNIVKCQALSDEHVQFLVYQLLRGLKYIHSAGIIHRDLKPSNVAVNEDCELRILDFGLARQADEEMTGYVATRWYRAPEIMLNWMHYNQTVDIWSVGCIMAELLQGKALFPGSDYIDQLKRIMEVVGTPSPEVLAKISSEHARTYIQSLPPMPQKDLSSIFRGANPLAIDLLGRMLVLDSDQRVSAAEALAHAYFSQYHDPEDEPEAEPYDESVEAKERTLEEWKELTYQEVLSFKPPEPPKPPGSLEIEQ

[19] = target: T1, Mitogen-activated protein kinase 14; test: Inhibition of p38alpha at 1 uM relative to control
[20] = target: T4, Mitogen-activated protein kinase 11; test: Inhibition of p38beta at 1 uM relative to control
[21] = target: T5, Platelet-derived growth factor receptor beta (Homo sapiens, UniProt P09619); test: Inhibition of PDGFRbeta at 1 uM relative to control
T5 sequence (P09619 whole entry): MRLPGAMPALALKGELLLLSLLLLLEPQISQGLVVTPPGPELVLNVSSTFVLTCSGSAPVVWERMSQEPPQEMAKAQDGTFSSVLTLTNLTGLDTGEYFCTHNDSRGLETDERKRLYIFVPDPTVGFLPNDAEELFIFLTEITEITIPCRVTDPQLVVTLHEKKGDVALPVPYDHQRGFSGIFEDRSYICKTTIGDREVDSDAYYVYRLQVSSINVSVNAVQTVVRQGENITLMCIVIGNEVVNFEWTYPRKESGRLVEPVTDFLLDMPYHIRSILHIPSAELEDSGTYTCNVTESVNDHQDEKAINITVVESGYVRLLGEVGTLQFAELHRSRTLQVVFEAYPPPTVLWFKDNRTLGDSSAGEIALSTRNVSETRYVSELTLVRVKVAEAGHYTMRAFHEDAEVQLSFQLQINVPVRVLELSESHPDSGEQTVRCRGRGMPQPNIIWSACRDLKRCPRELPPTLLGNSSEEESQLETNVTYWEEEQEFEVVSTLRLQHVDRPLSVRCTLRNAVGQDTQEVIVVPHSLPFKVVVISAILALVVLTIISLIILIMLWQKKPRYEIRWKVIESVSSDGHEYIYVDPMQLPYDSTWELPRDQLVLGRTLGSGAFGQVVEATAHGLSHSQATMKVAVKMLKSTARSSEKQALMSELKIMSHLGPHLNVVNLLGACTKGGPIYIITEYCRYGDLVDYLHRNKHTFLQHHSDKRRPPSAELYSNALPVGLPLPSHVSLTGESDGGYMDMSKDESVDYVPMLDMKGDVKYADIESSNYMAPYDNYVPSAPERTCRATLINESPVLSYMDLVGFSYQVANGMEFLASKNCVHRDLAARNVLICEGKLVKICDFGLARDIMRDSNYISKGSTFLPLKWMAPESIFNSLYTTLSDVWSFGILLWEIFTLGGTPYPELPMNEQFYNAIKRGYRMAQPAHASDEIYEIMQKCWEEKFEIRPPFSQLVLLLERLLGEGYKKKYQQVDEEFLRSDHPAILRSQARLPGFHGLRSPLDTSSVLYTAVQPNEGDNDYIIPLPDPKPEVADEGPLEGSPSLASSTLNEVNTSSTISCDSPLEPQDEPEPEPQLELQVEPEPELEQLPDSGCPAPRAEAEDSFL

[22] = target: T2, Mast/stem cell growth factor receptor Kit; test: Inhibition of c-KIT at 1 uM relative to control
[23] = target: T5, Platelet-derived growth factor receptor beta; test: Inhibition of PDGFRbeta

T1 sequence (Q16539 whole entry): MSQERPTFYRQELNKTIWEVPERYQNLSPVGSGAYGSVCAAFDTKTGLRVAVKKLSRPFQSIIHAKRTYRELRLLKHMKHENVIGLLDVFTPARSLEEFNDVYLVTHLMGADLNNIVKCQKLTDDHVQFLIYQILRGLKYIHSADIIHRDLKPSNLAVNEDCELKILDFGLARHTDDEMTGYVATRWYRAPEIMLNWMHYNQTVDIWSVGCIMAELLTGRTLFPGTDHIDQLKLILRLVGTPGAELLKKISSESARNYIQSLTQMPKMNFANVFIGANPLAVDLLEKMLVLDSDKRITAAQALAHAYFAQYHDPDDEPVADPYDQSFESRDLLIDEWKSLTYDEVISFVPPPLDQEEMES

- Ki [1]: 0.4 nM
- IC50 (THP-1): 0.7 nM
- IC50 (Blood): 7 nM
- IC50 (Cytochrome P450 3A4): > 25000 nM
Compound: CNc1noc2c(-c3ccc4c(OC(C)C)nncc4c3)c(C)ccc12

- Ki [1]: 0.5 nM
- IC50 (THP-1): 0.4 nM
- IC50 (Blood): 0.7 nM
- IC50 (Cytochrome P450 3A4): 5600 nM
- IC50 (Cytochrome P450 2D6): > 25000 nM
Compound: Cc1ccc2c(NC3CC3)noc2c1-c1ccc2c(NC(C)C)nncc2c1

- Ki [1]: 0.8 nM
- IC50 (THP-1): 0.8 nM
- IC50 (Blood): 1.4 nM
- IC50 (Cytochrome P450 2D6): > 25000 nM
Compound: CC(=O)N1CCN(c2nncc3cc(-c4c(C)ccc5c(NC6CC6)noc45)ccc23)[C@@H](C)C1

- Ki [1]: 0.4 nM
- IC50 (THP-1): 0.4 nM
- IC50 (Blood): 3.3 nM
- IC50 (Cytochrome P450 3A4): 1800 nM
- IC50 (Cytochrome P450 2D6): > 25000 nM
Compound: Cc1ccccc1-c1nncc2cc(-c3c(C)ccc4c(NC5CC5)noc34)ccc12

- Ki [1]: 0.2 nM
- IC50 (THP-1): 1.3 nM
- IC50 (Blood): 2.1 nM
- IC50 (Cytochrome P450 3A4): > 25000 nM
Compound: CC[C@H](C)Nc1nncc2cc(-c3c(C)ccc4c(NC)noc34)ccc12

- Ki [1]: 1.1 nM
- IC50 (THP-1): 1.1 nM
- IC50 (Blood): 3.4 nM
- IC50 (Cytochrome P450 3A4): > 25000 nM
Compound: CNc1noc2c(-c3ccc4c(C(C)C)nncc4c3)c(C)ccc12

- Ki [1]: 0.5 nM
- IC50 (THP-1): 0.7 nM
- IC50 (Blood): 2.2 nM
- IC50 (Cytochrome P450 3A4): > 25000 nM
Compound: CNc1noc2c(-c3ccc4c(NC(C)C)nncc4c3)c(C)ccc12

- Ki [1]: 0.7 nM
- IC50 (THP-1): 0.6 nM
- IC50 (Blood): 1.3 nM
- IC50 (Cytochrome P450 3A4): 5600 nM
- IC50 (Cytochrome P450 2D6): > 25000 nM
Compound: Cc1ccc2c(NC3CC3)noc2c1-c1ccc2c(N3CCOC[C@@H]3C)nncc2c1

More lines, now with the values behind:

Compound: CC(=O)Nc1noc2c(-c3ccc4c(N5CCOC[C@@H]5C)nncc4c3)c(C)ccc12
- Ki [1]: 0.6 nM
- IC50 (THP-1): 0.7 nM
- IC50 (Blood): 2 nM
- IC50 (Cytochrome P450 3A4): > 25000 nM

Compound: Cc1ccc2c(N)n[nH]c2c1-c1ccc2c(N3CCOC[C@@H]3C)nncc2c1
- Ki [1]: 16 nM
- IC50 (THP-1): 120 nM
- IC50 (Blood): 153 nM

Compound: CNc1noc2c(-c3ccc4c(N5CCOC[C@H]5C)nncc4c3)c(C)ccc12
- Ki [1]: 0.3 nM
- IC50 (THP-1): 1 nM
- IC50 (Blood): 4.5 nM
- IC50 (Cytochrome P450 3A4): > 25000 nM

Compound: Cc1ccc2c(N)nsc2c1-c1ccc2c(N3CCOC[C@@H]3C)nncc2c1
- Ki [1]: 2 nM
- IC50 (THP-1): 29 nM
- IC50 (Blood): 50 nM
- IC50 (Cytochrome P450 3A4): 4000 nM

Compound: CNc1noc2c(-c3ccc4c(N5CCOC[C@@H]5C)nncc4c3)c(C)ccc12
- IC50 [2]: 1600 nM
- Activity [3]: Not Active
- IC50 [4]: 13000 nM
- Activity (Rattus norvegicus [5]): Dose-dependent effect
- ED50 (Rattus norvegicus [5]; 168 h): 0.05 mg/kg
- AUC (Rattus norvegicus [6]): 0.0224 µM·h
- Cmax (Rattus norvegicus [7]): 7 nM
- concentration at 24 h [8]: 0.3 nM
- Ki [1]: 0.4 nM
- IC50 (THP-1): 0.4 nM
- IC50 (Blood): 3.3 nM
- IC50 (Cytochrome P450 3A4): > 25000 nM
- Vd [9]: 2.4 L/kg
- half-life [10]: 2.8 h
- Tmax [11]: 1.7 h
- Cmax (Rattus norvegicus [12]): 1040 ng/mL
- F (Rattus norvegicus [13]): 67%
- fraction unbound [14]: 0.1
- fraction unbound [15]: 0.08
- Stability (Liver microsomes [16]): 120 µL/min
- Stability (Liver microsomes [17]): 132 µL/min
- Ki [18]: 1.8 nM
- inhibition [19]: < 50%
- inhibition [20]: < 50%
- inhibition [21]: < 50%
- inhibition [22]: < 50%
- IC50 [23]: 830 nM

Compound: CNc1noc2c(-c3ccc4c(N5CCOC[C@@H]5C)nncc4c3)c(Cl)ccc12
- Ki [1]: 0.2 nM
- IC50 (THP-1): 1.3 nM
- IC50 (Blood): 3.3 nM
- IC50 (Cytochrome P450 3A4): 6000 nM

Compound: CC(C)Nc1noc2c(-c3ccc4c(N5CCOC[C@@H]5C)nncc4c3)c(Cl)ccc12
- Ki [1]: 0.4 nM
- IC50 (THP-1): 3.6 nM
- IC50 (Blood): 15 nM
- IC50 (Cytochrome P450 3A4): 4500 nM

Compound: CCNc1noc2c(-c3ccc4c(N5CCOC[C@@H]5C)nncc4c3)c(C)ccc12
- Ki [1]: 0.3 nM
- IC50 (THP-1): 0.4 nM
- IC50 (Blood): 2 nM
- IC50 (Cytochrome P450 3A4): 10000 nM

Compound: Cc1ccc2c(N)noc2c1-c1ccc2c(N3CCOC[C@@H]3C)nncc2c1
- Ki [1]: 0.3 nM
- IC50 (THP-1): 3.6 nM
- IC50 (Blood): 5.2 nM
- IC50 (Cytochrome P450 3A4): 12000 nM

Source: ChEMBL document CHEMBL1140162, “3-amino-7-phthalazinylbenzoisoxazoles as a novel class of potent, selective, and orally available inhibitors of p38alpha mitogen-activated protein kinase” (J Med Chem, 2008)
